Assay results as given in ChEMBL document CHEMBL6134795, “Mannich reaction mediated derivatization of chromones and their biological evaluations as putative multipotent ligands for the treatment of Alzheimer's disease” (RSC Med Chem, 2024).
Active and inactive are the calls of the source. The rule behind the calls is not given here.

How the values were obtained:
Acetylcholinesterase [1] = molecular target: T1, Acetylcholinesterase (Homo sapiens, UniProt P22303); assay: Reversible inhibition of AChE (unknown origin) assessed as residual activity at 1 times IC50 incubated for 30 mins by dilution method relative to control
Method in brief: (§1)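 Samples then diluted 100-fold with substrate, giving final inhibitor levels of 0.1× and 1× IC50. Recovered activity measured relative to control; triplicate.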

[2] = molecular target: Amyloid-beta precursor protein (Homo sapiens) (UniProt P05067); assay: Inhibition of self-induced amyloid beta (1 to 42 residues) (unknown origin) aggregation at 20 uM incubated at 24 hrs by fluorimetry-based thioflavin T assay
Method in brief: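 Aβ1-42 pretreated with HFIP (1 mg mL−1) and dried, then incubated with compound (20 μM) at 37 °C for 24 h; an aliquot transferred and incubated further to 48 h. Glycine–NaOH buffer pH 8.0 with 5 μM ThT added; fluorescence read at 440–485 nm. % inhibition calculated against the Aβ-only control taken as 0%.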

Cholinesterase [3] = molecular target: T2, Cholinesterase (Homo sapiens, UniProt P06276); assay: Inhibition of recombinant BuChE (unknown origin) using BTCI as substrate at 20 uM preincubated for 30 mins followed by substrate addition by TECAN multiplate reader analysis relative to control
Method in brief: (§2)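 Ellman method as for AChE, using butyrylcholinesterase with BTCI as substrate. Enzyme and compound preincubated 30 min at 37 °C in a CO2 incubator, then DTNB and BTCI added; absorbance read at 417 nm. Screening at 20 μM as % inhibition; IC50 for compounds exceeding 50% inhibition at 20 μM. Triplicate.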

Acetylcholinesterase [4] = molecular target: T1, Acetylcholinesterase; assay: Mixed type inhibition of AChE (unknown origin) by Lineweaver-Burk plot analysis
Method in brief: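 Ellman-based AChE kinetics run at several substrate concentrations and several final inhibitor concentrations. Mode of inhibition assigned from double-reciprocal Lineweaver–Burk plots.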

[5] = molecular target: Amyloid-beta precursor protein (Homo sapiens) (UniProt P05067); assay: Inhibition of self-induced amyloid beta (1 to 42 residues) (unknown origin) aggregation assessed as reduction in plaques formation measured after 72 hrs by FE-SEM analysis
Method in brief: (§3)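 HFIP-pretreated Aβ1-42 incubated with or without inhibitor for 72 h; samples placed on carbon-coated copper grids, dried 1 h at 37 °C, imaged by FE-SEM. Glycine–NaOH buffer served as blank and Aβ alone as control.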

[6] = molecular target: T3, Amine oxidase [flavin-containing] A (Homo sapiens, UniProt P21397); assay: Inhibition of recombinant MAO-A (unknown origin) at 20 uM preincubated for 30 mins followed substrate addition by Amplex Red reagent based fluorescence analysis relative to control
T3 sequence (P21397 whole entry): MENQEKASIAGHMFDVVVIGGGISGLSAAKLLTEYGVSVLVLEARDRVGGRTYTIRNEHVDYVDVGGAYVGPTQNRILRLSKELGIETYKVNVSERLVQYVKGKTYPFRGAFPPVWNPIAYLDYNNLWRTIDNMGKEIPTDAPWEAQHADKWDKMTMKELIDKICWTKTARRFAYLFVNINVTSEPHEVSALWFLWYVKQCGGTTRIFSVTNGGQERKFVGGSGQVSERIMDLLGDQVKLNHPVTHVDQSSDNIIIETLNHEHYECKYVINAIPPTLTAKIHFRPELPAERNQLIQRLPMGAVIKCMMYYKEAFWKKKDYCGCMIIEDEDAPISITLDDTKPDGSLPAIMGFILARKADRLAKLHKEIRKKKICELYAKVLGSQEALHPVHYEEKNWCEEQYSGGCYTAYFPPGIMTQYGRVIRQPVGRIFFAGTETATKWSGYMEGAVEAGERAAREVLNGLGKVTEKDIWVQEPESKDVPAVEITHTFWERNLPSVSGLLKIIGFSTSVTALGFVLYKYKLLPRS
Method in brief: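 Recombinant MAO enzyme preincubated with compound 30 min at 37 °C; substrate, HRP and Amplex Red working solution then added; H2O2 formation read at 37 °C by fluorescence, ex 545/em 590 nm. Screening at 20 μM as % inhibition versus control; IC50 only for compounds above 50% inhibition at 20 μM; triplicate (n = 3).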

SH-SY5Y [7] = assay: Inhibition of ROS production in human SH-SY5Y cells assessed as intracellular ROS level at 25 uM incubated for 24 hrs by DCF-DA staining based fluorescence analysis relative to control; assay type: functional
Method in brief: (§4)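 Cultured SH-SY5Y cells exposed to compound (1, 5, 25 μM) for 24 h; intracellular ROS detected with DCF-DA, which is converted to fluorescent 2,7-DCF, read at ex 478/em 518 nm. Inhibition is expressed relative to control. Mean ± SD of triplicate or more independent experiments.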

SH-SY5Y [8] = assay: Inhibition of ROS production in human SH-SY5Y cells assessed as intracellular ROS level at 5 uM incubated for 24 hrs by DCF-DA staining based fluorescence analysis relative to control; assay type: functional; method in brief: as §4
SH-SY5Y [9] = assay: Neuroprotective activity against 6-OHDA-induced cytotoxicity in human SH-SY5Y cells assessed as cell viability at 25 uM incubated for 24 hrs followed by exposure to 6-OHDA by MTT assay relative to control; assay type: functional; settings: read-out: Activity
Method in brief: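 SH-SY5Y cells treated with compound (1, 5, 25 μM) and challenged with 6-OHDA; cultured 24 h at 37 °C under humidified 5% CO2. Viability measured by MTT as formazan absorbance at 594 nm and expressed relative to control.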

Acetylcholinesterase [10] = molecular target: T1, Acetylcholinesterase; assay: Reversible inhibition of AChE (unknown origin) assessed as residual activity at 100 times IC50 incubated for 30 mins by dilution method relative to control; method in brief: as §1
[11] = molecular target: Amyloid-beta precursor protein (Homo sapiens) (UniProt P05067); assay: Inhibition of self-induced amyloid beta (1 to 42 residues) (unknown origin) aggregation assessed as reduction in fibrils formation measured after 72 hrs by FE-SEM analysis; method in brief: as §3
[12] = molecular target: T4, Amine oxidase [flavin-containing] B (Homo sapiens, UniProt P27338); assay: Reversible inhibition of MAO-B (unknown origin) assessed as residual activity at 0.1 times IC50 incubated for 30 mins by dilution method relative to control; settings: 0.5 h
T4 sequence (P27338 whole entry): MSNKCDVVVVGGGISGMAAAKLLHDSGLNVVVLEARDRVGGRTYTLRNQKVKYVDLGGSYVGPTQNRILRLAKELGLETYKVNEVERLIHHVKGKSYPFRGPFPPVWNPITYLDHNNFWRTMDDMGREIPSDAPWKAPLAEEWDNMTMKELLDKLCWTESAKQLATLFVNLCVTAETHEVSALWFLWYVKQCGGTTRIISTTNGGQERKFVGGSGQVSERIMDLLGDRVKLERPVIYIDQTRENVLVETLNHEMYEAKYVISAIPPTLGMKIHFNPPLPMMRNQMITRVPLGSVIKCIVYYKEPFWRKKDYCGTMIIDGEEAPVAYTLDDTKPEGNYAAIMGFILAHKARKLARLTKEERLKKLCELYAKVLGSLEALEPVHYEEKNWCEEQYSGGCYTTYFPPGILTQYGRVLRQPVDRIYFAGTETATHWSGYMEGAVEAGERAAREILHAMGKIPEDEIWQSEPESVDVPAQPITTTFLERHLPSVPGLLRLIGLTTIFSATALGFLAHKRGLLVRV

[13] = molecular target: T4, Amine oxidase [flavin-containing] B; assay: Reversible inhibition of MAO-B (unknown origin) assessed as residual activity at 100 times IC50 incubated for 30 mins by dilution method relative to control; settings: 0.5 h
Cholinesterase [14] = molecular target: T2, Cholinesterase; assay: Inhibition of recombinant BuChE (unknown origin) using BTCI as substrate preincubated for 30 mins followed by substrate addition by TECAN multiplate reader analysis; method in brief: as §2

Amyloid-beta precursor protein (Homo sapiens), sequence (P05067 whole entry, the tested form may be a part): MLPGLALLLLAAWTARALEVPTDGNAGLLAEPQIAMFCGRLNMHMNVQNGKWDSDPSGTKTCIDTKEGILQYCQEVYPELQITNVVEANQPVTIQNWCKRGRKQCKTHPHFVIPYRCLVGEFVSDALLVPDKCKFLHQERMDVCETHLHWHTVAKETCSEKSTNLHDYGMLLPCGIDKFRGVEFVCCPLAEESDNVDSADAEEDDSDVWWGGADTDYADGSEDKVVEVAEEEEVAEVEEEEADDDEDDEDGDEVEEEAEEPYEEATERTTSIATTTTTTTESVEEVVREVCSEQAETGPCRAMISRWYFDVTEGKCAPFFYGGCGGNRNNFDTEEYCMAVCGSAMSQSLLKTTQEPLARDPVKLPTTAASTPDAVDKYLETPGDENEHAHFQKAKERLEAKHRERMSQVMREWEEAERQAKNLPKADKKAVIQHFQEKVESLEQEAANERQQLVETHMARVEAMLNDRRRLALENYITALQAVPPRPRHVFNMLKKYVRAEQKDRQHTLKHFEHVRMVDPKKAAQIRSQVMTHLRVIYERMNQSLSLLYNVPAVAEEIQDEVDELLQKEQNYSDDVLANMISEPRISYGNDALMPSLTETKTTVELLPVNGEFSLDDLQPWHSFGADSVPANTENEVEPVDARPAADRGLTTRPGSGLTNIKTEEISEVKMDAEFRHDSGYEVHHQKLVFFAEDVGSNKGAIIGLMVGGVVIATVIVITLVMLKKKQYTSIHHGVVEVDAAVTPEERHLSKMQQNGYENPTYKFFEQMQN
T1 sequence (P22303 whole entry): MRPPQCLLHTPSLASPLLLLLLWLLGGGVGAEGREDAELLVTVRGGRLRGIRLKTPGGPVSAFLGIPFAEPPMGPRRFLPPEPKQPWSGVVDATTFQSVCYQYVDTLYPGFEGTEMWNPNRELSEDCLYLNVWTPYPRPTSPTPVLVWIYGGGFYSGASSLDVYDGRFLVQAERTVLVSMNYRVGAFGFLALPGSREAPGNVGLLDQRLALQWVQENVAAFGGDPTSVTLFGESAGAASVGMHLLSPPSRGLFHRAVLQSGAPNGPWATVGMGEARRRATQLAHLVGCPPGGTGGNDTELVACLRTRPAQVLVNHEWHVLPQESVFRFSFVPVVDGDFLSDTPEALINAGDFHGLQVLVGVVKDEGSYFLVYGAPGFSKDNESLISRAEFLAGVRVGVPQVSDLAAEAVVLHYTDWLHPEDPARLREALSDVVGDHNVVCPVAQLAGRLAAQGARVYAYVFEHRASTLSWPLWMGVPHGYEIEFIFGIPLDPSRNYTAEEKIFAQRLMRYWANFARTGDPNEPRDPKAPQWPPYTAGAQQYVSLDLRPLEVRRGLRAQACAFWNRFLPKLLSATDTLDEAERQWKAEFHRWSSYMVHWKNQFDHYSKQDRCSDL
T2 sequence (P06276 whole entry): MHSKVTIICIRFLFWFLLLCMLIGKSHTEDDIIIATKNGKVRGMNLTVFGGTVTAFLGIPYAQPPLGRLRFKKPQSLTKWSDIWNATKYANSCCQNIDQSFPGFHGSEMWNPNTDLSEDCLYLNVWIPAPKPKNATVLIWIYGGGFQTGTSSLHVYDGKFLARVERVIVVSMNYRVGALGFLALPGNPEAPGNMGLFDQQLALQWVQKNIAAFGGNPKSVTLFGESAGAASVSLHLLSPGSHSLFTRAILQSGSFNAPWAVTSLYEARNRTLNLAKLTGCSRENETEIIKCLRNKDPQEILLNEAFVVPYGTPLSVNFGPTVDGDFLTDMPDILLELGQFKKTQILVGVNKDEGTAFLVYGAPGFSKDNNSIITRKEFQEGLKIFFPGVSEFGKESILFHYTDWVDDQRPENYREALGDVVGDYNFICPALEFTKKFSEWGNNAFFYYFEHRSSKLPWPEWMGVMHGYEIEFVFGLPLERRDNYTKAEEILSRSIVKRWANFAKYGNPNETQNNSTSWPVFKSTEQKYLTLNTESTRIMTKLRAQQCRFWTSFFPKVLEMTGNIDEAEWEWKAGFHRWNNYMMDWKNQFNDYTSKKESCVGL

Question: Which Activity (Acetylcholinesterase [1]) does the source give for `C#CCCCOc1ccc(-c2cc(=O)c3ccccc3o2)cc1CN1CCCCC1` here?
Answer: Its Activity is 44.9%.

Question: And the inhibition [2]?
Answer: Its inhibition is 22.1%.

Question: And the inhibition (Cholinesterase [3])?
Answer: The inhibition was 87.9%.

Question: And the inhibition (Acetylcholinesterase [4])?
Answer: The inhibition was “Active”.

Question: And the inhibition [5]?
Answer: Its inhibition is “Active”.

Question: What about the inhibition at 20 µM [6] of the same compound?
Answer: Its inhibition at 20 µM is 0.23%.

Question: What about the inhibition at 25 µM (SH-SY5Y [7]) of the same compound?
Answer: The inhibition at 25 µM was 34.8%.

Question: And the inhibition at 5 µM (SH-SY5Y [8])?
Answer: The inhibition at 5 µM was 44.9%.

Question: What about the viability at 25 µM (SH-SY5Y [9]) of the same compound?
Answer: The viability at 25 µM was 44.1%.

Question: What about the Activity (Acetylcholinesterase [10]) of the same compound?
Answer: Its Activity is 17.7%.

Question: And the inhibition [11]?
Answer: Its inhibition is “Active”.

Question: And the Activity [12]?
Answer: The Activity was 71.4%.

Question: And the Activity [13]?
Answer: The Activity was 15%.

Question: And the IC50 (Cholinesterase [14])?
Answer: The IC50 was 11 µM.
